In ChEMBL document CHEMBL5678805, “Intermittent administration of MEK inhibitor GDC-0973 plus PI3K inhibitor GDC-0941 triggers robust apoptosis and tumor growth inhibition” (Cancer Res, 2012):
Active and inactive are the calls of the source. The rule behind the calls is not given here.

What was measured:
NCI-H2122 = test: Antitumor activity against human NCI-H2122 cells xenografted in mouse assessed as tumor growth inhibition at 20 mg/kg, po administered once a day for 21 days in presence of 4-(2-(1H-indazol-4-yl)-6-((4-(methylsulfonyl)piperazin-1-yl)methyl)thieno[3,2-d]pyrimidin-4-yl)morpholine; format: functional; conditions: NCI-H2122, 504 h, time 21 day, read-out: TGI
Outline: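 Mice bearing NCI-H2122 xenografts were given MEK inhibitor, PI3K inhibitor, or both, orally once daily for 21 consecutive days at the doses labeled. Caliper tumor volumes were calculated as (L×W×W)/2. %TGI was derived from the AUC of the fitted growth curve per day relative to vehicle.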

[1] = molecular target: Fibroblast growth factor receptor 3 (Homo sapiens, UniProt P22607); test: Inhibition of FGFR3 (unknown origin)
Fibroblast growth factor receptor 3, sequence (P22607 whole entry): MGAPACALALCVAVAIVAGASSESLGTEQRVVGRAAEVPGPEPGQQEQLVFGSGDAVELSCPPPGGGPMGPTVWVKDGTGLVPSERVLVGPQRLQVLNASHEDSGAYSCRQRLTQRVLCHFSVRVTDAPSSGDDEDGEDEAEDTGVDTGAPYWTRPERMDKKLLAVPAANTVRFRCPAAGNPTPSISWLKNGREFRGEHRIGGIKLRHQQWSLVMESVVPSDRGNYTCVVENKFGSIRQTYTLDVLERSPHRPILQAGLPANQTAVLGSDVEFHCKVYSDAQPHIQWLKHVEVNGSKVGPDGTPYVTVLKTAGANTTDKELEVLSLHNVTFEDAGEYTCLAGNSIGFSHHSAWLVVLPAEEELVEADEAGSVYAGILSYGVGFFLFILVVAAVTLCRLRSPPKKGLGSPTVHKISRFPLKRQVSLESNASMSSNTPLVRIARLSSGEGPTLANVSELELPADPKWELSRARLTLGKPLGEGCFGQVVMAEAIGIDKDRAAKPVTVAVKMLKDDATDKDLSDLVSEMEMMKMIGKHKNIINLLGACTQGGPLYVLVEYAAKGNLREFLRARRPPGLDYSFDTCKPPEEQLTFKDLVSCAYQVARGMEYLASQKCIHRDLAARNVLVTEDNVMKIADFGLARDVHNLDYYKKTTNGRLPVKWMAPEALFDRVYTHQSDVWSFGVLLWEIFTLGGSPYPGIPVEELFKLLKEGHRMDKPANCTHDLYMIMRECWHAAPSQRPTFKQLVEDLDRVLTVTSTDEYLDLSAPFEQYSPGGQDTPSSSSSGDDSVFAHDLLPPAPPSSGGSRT

DLD-1 [2] = test: Antitumor activity against human DLD-1 cells xenografted in mouse assessed as tumor growth inhibition at 15 mg/kg, po administered once a day for 21 days; format: functional; conditions: DLD-1, 504 h, time 21 day, read-out: TGI
Outline: (§1)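 Human tumor xenografts in mice. Drugs given orally, as single agents or combined with the PI3K inhibitor. Schedules were daily (QD) or every third day (Q3D) over 21 days. Tumor volume was measured by caliper as (L×W×W)/2. %TGI = 100×[1 − AUC(treatment/d)/AUC(vehicle/d)] from fitted growth curves, with group means. Tumor lysates were immunoblotted for pS6.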

[3] = molecular target: Tyrosine-protein kinase Lck (Homo sapiens, UniProt P06239); test: Inhibition of Lck (unknown origin)
[4] = molecular target: Serine/threonine-protein kinase Chk1 (Homo sapiens, UniProt O14757); test: Inhibition of CHK1 (unknown origin)
Serine/threonine-protein kinase Chk1, sequence (O14757 whole entry): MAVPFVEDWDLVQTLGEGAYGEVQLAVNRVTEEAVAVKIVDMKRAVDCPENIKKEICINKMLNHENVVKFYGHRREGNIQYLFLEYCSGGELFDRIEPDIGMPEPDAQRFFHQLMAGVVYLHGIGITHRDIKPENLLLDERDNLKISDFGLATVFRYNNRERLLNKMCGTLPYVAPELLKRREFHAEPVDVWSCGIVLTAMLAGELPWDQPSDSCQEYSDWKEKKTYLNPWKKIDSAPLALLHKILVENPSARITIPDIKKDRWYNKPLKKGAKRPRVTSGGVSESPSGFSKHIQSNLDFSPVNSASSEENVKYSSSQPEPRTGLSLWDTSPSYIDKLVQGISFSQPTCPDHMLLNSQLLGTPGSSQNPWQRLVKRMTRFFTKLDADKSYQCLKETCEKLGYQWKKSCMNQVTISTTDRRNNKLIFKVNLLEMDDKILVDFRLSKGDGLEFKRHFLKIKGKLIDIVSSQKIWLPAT

[5] = Antitumor activity against human A375.X1 cells harboring BRAF V600E/CDKN2A E61 mutant xenografted in mouse assessed as tumor growth inhibition at 2.5 mg/kg, po; format: functional; conditions: A375.X1, read-out: TGI
Outline: (§2)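 Single-agent dose ranging in human tumor xenograft mice at 2.5, 5 or 10 mg/kg oral. Tumor volume was measured by caliper as (L×W×W)/2. %TGI = 100×[1 − AUC(treatment/d)/AUC(vehicle/d)] from the fitted growth curve per dose group, relative to vehicle.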

Casein kinase I = test: Inhibition of CK1 (unknown origin); format: protein assay, Homo sapiens
[6] = molecular target: Phosphatidylinositol 4,5-bisphosphate 3-kinase catalytic subunit gamma isoform (Homo sapiens, UniProt P48736); test: Inhibition of PI3Kgamma (unknown origin)
Phosphatidylinositol 4,5-bisphosphate 3-kinase catalytic subunit gamma isoform, sequence (P48736 whole entry, canonical isoform): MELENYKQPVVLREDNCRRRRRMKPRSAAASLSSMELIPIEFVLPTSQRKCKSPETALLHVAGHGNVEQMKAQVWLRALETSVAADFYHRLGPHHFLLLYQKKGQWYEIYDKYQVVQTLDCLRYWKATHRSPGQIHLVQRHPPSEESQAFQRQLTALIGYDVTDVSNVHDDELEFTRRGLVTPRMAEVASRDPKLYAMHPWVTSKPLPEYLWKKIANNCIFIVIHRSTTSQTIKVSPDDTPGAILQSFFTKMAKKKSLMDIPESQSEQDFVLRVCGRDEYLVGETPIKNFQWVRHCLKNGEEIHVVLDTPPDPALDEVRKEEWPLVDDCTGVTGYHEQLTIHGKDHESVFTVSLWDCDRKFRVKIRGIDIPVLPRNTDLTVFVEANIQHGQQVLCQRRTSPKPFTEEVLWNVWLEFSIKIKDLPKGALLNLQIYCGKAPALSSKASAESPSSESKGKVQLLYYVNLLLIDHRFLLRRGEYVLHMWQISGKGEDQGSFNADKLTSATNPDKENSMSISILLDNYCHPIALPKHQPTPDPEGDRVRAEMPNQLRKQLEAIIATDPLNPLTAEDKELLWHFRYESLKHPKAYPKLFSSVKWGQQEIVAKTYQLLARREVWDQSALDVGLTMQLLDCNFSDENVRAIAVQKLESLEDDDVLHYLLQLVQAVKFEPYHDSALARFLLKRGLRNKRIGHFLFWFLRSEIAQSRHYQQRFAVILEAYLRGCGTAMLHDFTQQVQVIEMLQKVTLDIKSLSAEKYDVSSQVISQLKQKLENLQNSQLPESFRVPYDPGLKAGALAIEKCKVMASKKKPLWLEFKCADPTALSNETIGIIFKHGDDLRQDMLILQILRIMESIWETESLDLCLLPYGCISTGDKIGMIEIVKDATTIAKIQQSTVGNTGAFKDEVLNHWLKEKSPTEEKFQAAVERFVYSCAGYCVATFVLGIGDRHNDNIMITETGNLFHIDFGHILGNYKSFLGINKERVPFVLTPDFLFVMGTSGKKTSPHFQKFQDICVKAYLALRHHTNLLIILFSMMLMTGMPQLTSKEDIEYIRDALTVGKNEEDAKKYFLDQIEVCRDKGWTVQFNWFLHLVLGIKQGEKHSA

DLD-1 [7] = test: Antitumor activity against human DLD-1 cells xenografted in mouse assessed as tumor growth inhibition at 10 mg/kg, po administered every third day for 21 days; format: functional; conditions: DLD-1, 504 h, time 21 day, read-out: TGI; outline: as §1
[8] = Inhibition of PKA (unknown origin); set-up: species or system Homo sapiens
[9] = molecular target: Beta-adrenergic receptor kinase 1 (Homo sapiens, UniProt P25098); test: Inhibition of GRK2 (unknown origin)
Beta-adrenergic receptor kinase 1, sequence (P25098 whole entry): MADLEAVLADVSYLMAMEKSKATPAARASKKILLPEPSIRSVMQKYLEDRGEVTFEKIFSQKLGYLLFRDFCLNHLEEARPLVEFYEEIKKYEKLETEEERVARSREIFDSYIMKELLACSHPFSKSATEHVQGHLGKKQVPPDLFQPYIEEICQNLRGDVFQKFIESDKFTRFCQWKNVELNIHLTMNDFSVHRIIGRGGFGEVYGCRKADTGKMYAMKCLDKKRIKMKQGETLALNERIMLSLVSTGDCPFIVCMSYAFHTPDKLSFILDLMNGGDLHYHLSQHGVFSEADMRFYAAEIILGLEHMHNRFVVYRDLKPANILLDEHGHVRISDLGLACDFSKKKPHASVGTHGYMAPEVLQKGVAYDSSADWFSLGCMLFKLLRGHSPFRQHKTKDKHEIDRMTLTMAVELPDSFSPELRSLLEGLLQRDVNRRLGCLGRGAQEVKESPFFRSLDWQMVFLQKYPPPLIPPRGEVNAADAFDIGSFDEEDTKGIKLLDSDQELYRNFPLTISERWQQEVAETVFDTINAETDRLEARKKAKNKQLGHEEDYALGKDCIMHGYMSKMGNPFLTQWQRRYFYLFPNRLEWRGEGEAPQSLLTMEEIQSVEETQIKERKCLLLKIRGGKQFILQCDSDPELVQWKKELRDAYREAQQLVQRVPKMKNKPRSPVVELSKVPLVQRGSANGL

A2058 [10] = test: Antitumor activity against human A2058 cells harboring BRAF V600E/PTEN deletion mutant xenografted in mouse assessed as increase in Bims level at 15 mg/kg, po administered every third day for 21 days and measured after 8 hrs post dose by Western blot analysis; format: functional, organism-based; conditions: time 512.0 hrs
COLO-829 = test: Antiproliferative activity against human COLO-829 cells assessed reduction in cell viability incubated for 4 days in presence of 4-(2-(1H-indazol-4-yl)-6-((4-(methylsulfonyl)piperazin-1-yl)methyl)thieno[3,2-d]pyrimidin-4-yl)morpholine by celltiter-glo assay; format: functional; conditions: time 4 day
Outline: (§3)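 4-day CellTiter-Glo viability read-out on melanoma lines, cells exposed to increasing concentrations of each inhibitor alone and in combination.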

A2058 [11] = test: Antitumor activity against human A2058 cells harboring BRAF V600E/PTEN deletion mutant xenografted in mouse assessed as suppression of ERK phosphorylation at 15 mg/kg, po administered every third day for 21 days and measured after 72 hrs post dose by Western blot analysis; format: functional, organism-based; conditions: time 576.0 hrs
A375.X1 = test: Antitumor activity against human A375.X1 cells xenografted in mouse assessed as reduction in ERK phosphorylation at 1 to 10 mg/kg, po by Western blot analysis; format: functional, organism-based; conditions: dose 1-10 mg/kg, time 74-96 hrs, TDE = time-dependent effect
Outline: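 A375.X1 xenograft mice were dosed orally at 1, 3, 5 or 10 mg/kg once daily for 3 days. Tumors were collected 2, 8 and 24 h after the last dose, pulverized frozen and resolved by 4–12% SDS-PAGE. p-ERK1/2 and t-ERK1/2 were measured by Western blot and quantified by band intensity, relative to vehicle-treated mice (0 h).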

Casein kinase 2 = Casein kinase 2 (Homo sapiens, UniProt P67870+P68400+P19784+Q8NEV1); test: Inhibition of CK2 (unknown origin); format: protein assay
A-375 = test: Antitumor activity against human A-375 cells xenografted in mouse assessed as decrease in pS6 level at 5 mg/kg, po administered for 4 days and measured after 2 hrs in presence of 4-(2-(1H-indazol-4-yl)-6-((4-(methylsulfonyl)piperazin-1-yl)methyl)thieno[3,2-d]pyrimidin-4-yl)morpholine; format: functional, organism-based; conditions: time 98.0 hrs
NCI-H69 = test: Antitumor activity against human NCI-H69 cells harboring RBI E748/PK3CA G106_R108/TP53 E171 mutant xenografted in mouse assessed as tumor growth inhibition at 5 mg/kg, po; format: functional; conditions: read-out: TGI
Outline: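 Human tumor xenografts in mice were dosed orally at the indicated mg/kg. Tumor volume was measured with calipers as (L×W×W)/2. %TGI = 100 × [1 − (AUC treatment/d)/(AUC vehicle/d)], using the area under the fitted tumor-growth curve per day for each dose group relative to vehicle.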

Calu-6 = test: Antitumor activity against human Calu-6 cells harboring KRAS Q61K and TP53 R196 mutant xenografted in mouse assessed as tumor growth inhibition at 2.5 mg/kg, po; format: functional; conditions: read-out: TGI; outline: as §2
A2058 [12] = test: Antitumor activity against human A2058 cells harboring BRAF V600E/PTEN deletion mutant xenografted in mouse assessed as decrease in tumor volume at 10 mg/kg, po administered once weekly for 21 days in presence of GDC-0980 by digital calipers analysis; format: functional, organism-based; conditions: time 21.0 day
G-361 = test: Antiproliferative activity against human G361 cells assessed reduction in cell viability incubated for 4 days in presence of 4-(2-(1H-indazol-4-yl)-6-((4-(methylsulfonyl)piperazin-1-yl)methyl)thieno[3,2-d]pyrimidin-4-yl)morpholine by celltiter-glo assay; format: functional; conditions: time 4 day; outline: as §3
[13] = molecular target: Protein kinase C gamma type (Homo sapiens, UniProt P05129); test: Inhibition of PKCg (unknown origin)
[14] = molecular target: Receptor tyrosine-protein kinase erbB-2 (Homo sapiens, UniProt P04626); test: Inhibition of ErbB2 (unknown origin)
Receptor tyrosine-protein kinase erbB-2, sequence (P04626 whole entry): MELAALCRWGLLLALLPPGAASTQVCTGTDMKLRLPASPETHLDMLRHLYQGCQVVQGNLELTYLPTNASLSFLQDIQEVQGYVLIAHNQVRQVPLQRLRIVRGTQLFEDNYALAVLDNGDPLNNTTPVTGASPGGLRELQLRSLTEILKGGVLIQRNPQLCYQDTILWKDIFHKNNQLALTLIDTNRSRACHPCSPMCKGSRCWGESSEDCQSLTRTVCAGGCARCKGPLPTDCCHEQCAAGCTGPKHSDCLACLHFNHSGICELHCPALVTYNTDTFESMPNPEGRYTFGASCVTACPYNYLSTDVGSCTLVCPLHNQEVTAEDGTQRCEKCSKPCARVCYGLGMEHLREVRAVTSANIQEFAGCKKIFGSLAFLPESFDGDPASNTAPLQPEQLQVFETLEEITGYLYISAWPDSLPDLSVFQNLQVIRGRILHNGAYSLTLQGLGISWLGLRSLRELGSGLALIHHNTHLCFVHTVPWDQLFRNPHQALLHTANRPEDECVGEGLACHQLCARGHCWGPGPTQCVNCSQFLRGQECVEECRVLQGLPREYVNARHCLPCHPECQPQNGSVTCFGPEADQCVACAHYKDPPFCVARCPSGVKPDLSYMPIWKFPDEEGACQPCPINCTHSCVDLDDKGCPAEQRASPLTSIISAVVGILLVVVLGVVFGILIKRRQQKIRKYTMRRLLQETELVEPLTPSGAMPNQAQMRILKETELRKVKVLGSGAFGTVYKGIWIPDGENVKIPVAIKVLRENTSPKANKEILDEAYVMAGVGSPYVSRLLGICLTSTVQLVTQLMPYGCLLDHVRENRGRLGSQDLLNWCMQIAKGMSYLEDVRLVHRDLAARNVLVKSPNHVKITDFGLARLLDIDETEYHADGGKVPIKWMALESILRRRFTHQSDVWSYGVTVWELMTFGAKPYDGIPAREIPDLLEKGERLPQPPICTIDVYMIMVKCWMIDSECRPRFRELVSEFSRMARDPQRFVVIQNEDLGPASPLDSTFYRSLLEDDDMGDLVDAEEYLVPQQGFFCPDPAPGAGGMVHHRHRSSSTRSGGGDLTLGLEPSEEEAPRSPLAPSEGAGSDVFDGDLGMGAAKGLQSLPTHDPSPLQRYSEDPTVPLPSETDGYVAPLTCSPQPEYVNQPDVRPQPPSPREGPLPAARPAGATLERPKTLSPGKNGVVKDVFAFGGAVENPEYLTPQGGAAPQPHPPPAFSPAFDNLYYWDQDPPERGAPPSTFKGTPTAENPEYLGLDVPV

[15] = molecular target: Serine/threonine-protein kinase Nek7 (Homo sapiens, UniProt Q8TDX7); test: Inhibition of NEK7 (unknown origin)
HCT-116 = test: Antitumor activity against human HCT-116 cells harboring KRAS G13D/PIK3CA […]/CTNNB1 S45del/CDKN2A G23fs mutant xenografted in mouse assessed as tumor growth inhibition at 2.5 mg/kg, po; format: functional; conditions: read-out: TGI; outline: as §2

IC50 [1]: > 10 µM
IC50 [3]: > 10 µM
IC50 [4]: > 10 µM
IC50 (Casein kinase I): > 10 µM
IC50 [6]: > 10 µM
IC50 [8]: > 10 µM
IC50 [9]: > 10 µM
IC50 (Casein kinase 2): > 10 µM
IC50 [13]: > 10 µM
IC50 [14]: > 10 µM
IC50 [15]: > 10 µM
SMILES: O=C(c1ccc(F)c(F)c1Nc1ccc(I)cc1F)N1CC(O)([C@@H]2CCCCN2)C1 [COBIMETINIB]
inhibition in vivo at 20 mg/kg (NCI-H2122): 87%
inhibition in vivo at 15 mg/kg (DLD-1 [2]): 2%
inhibition in vivo at 2.5 mg/kg [5]: 97.5%
inhibition in vivo at 10 mg/kg (DLD-1 [7]): 18%
Activity (A2058 [10]): Active
Activity (COLO-829): 60%
Activity (A2058 [11]): Active
Activity (A375.X1): Tde
Activity (A-375): Active
inhibition in vivo at 5 mg/kg (NCI-H69): 21%
inhibition in vivo at 2.5 mg/kg (Calu-6): 27.5%
Activity (A2058 [12]): Active
Activity (G-361): 60%
inhibition in vivo at 2.5 mg/kg (HCT-116): 34%
